# Results from different studies.
# Lines come from different studies, so protocols differ.
# Effect on: cell growth or viability
Compound,cell line,assay,setting,quantity,result
COc1ccc(-c2ccc(-c3ccc(C(=N)N)nc3)s2)cc1,SNB-19,SRB,,GI50,1.72 µM
C[C@@H](Oc1cc(-c2cnn(C3CCNCC3)c2)cnc1N)c1c(Cl)ccc(F)c1Cl,KARPAS-299,MTT,"0.008 µg/mL, 72 h",inhibition,27.5%
CCOC(=O)c1c(C)ncn1CC(c1cn(C)c2ccc([N+](=O)[O-])cc12)c1cn(C)c2ccc([N+](=O)[O-])cc12,HaCaT,MTS,"20 µM, 24 h",inhibition,3.7%
Cc1cc(C)cc(COc2cc3c(cc2OCc2cc(C)cc(C)c2)[C@H]2C[C@](O)(Cc4cn(-c5ccccc5)nn4)C[C@H](C)N2CC3)c1,ASPC1,MTT,,IC50,0.593 µM
COc1cc(-c2ccc(-c3ccc(C(=N)N)nc3)s2)cc(OC)c1OC,SNB-19,SRB,,GI50,4.73 µM
CCOC(=O)c1cn(CC(c2cn(C)c3ccc(C)cc23)c2cn(C)c3ccc(C)cc23)c(C)c1C(=O)OC,HaCaT,MTS,"20 µM, 24 h",inhibition,9.5%
Cc1cc(C)cc(COc2cc3c(cc2OCc2cc(C)cc(C)c2)[C@H]2C[C@](O)(Cc4cn(Cc5cnccn5)nn4)C[C@H](C)N2CC3)c1,ASPC1,MTT,,IC50,0.753 µM
CCCCc1nc(Cl)c(CO)n1Cc1ccc(-c2ccccc2-c2nn[nH]n2)cc1,WI-38,MTT,72 h,EC50,9 µM
Cc1cc(C)cc(COc2cc3c(cc2OCc2cc(C)cc(C)c2)C2CC(O)(Cc4cn(CCOCCOCCOCCNC(=O)CNc5cccc6c5C(=O)N(C5CCC(=O)NC5=O)C6=O)nn4)CC(C)N2CC3)c1 (stereo not shown),ASPC1,MTT,,IC50,3.21 µM
COC(=O)c1c(C)ncn1CC(c1c[nH]c2ccc(C)cc12)c1c[nH]c2ccc(C)cc12,HaCaT,MTS,"20 µM, 24 h",inhibition,12.2%
C=CC(=O)Nc1ccc(Cn2cc(C[C@@]3(O)C[C@@H]4c5cc(OCc6cc(C)cc(C)c6)c(OCc6cc(C)cc(C)c6)cc5CCN4[C@@H](C)C3)nn2)cc1,ASPC1,MTT,,IC50,0.481 µM
COC(C)(C)CCC[C@](C)(O)[C@H]1CC[C@]2(C)[C@@H]1[C@H](O)C[C@@H]1[C@@]3(C)CC[C@H](O)C(C)(C)[C@@H]3CC[C@]12C,NCI-H358,MTT,72 h,IC80,81.7 µM
Cc1cn(CC(c2cn(C)c3ccccc23)c2cn(C)c3ccccc23)nn1,HaCaT,MTS,"20 µM, 24 h",inhibition,9.6%
Cc1cc(C)cc(COc2cc3c(cc2OCc2cc(C)cc(C)c2)C2CC(O)(Cc4cn(CCOCCOCCOCCNC(=O)CNc5ccc6c(c5)C(=O)N(C5CCC(=O)NC5=O)C6=O)nn4)CC(C)N2CC3)c1 (stereo not shown),ASPC1,MTT,,IC50,> 5 µM
CC(C)C[C@H](NC(=O)[C@H](Cc1ccccc1)NC(=O)c1cnccn1)B(O)O,KARPAS-299,ATP luminescence,,IC50,0.0052 µM
CC(C)=CCC[C@](C)(O)[C@H]1CC[C@]2(C)[C@@H]1[C@H](O)C[C@@H]1[C@@]3(C)CC[C@H](O[C@@H]4O[C@H](CO)[C@@H](O)[C@H](O)[C@H]4O[C@@H]4O[C@H](CO)[C@@H](O)[C@H](O)[C@H]4O)C(C)(C)[C@@H]3CC[C@]12C,NCI-H358,MTT,72 h,IC80,> 100 µM
N=C(N)c1ccc(OCCCCCOc2ccc(C(=N)N)cc2)cc1,HaCaT,MTS,"20 µM, 24 h",inhibition,11.2%
COc1cc(Nc2nccc(-c3cnn4nc(OC)ccc34)n2)cc(C(F)(F)F)c1,RERF-LC-MS,ATP luminescence,,IC50,0.59 µM
Cc1cc(C)cc(COc2cc3c(cc2OCc2cc(C)cc(C)c2)[C@H]2C[C@](O)(Cc4cn(CCOCCOCCOCC(=O)N[C@H](C(=O)N5C[C@H](O)C[C@H]5C(=O)NCc5ccc(-c6scnc6C)cc5)C(C)(C)C)nn4)C[C@H](C)N2CC3)c1,ASPC1,MTT,,IC50,0.73 µM
Cc1cc(Nc2ncc(Cl)c(Nc3ccccc3S(=O)(=O)C(C)C)n2)c(OC(C)C)cc1C1CCNCC1,KARPAS-299,MTT,"0.06173 µg/mL, 72 h",inhibition,62.4%
Cc1cc(C)cc(COc2cc3c(cc2OCc2cc(C)cc(C)c2)[C@H]2C[C@](O)(Cc4cn(CC56CC7CC(CC(C7)C5)C6)nn4)C[C@H](C)N2CC3)c1,ASPC1,MTT,,IC50,0.516 µM
COc1cccc(Oc2ccccc2NC(=O)CNC(=O)c2cccc3ccccc23)c1,SNB-19,SRB,48 h,GI50,0.617 µM
